Compound in data set [1]: Cc1cc(C)c2cc(C3=CCCCC3)c(C)nc2c1
Briefly: Mixed type inhibition of human 20S proteasome chymotryptic-like activity using Suc-LLVY-AMC as substrate assessed as Vmax for substrate at 4 uM by Lineweaver-Burk plot analysis (reference value: 0.1959 to 0.2691 umol/min). The procedure, abridged: (§1)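 Kinetics of CT-L activity of purified human 20S proteasome with Suc-LLVY-AMC substrate increased stepwise. Measured at five compound concentrations or vehicle, 37 °C. Fluorescence of released AMC gave rates.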

Compound in data set [2]: Cc1cc(C)c2cc(C3=CCCCC3)c(C)nc2c1
The data set can be described thus: Mixed type inhibition of human 20S proteasome chymotryptic-like activity using Suc-LLVY-AMC as substrate assessed as Vmax for substrate at 7 uM by Lineweaver-Burk plot analysis (reference value: 0.1959 to 0.2691 umol/min). A digest of the protocol:
as §1

Compound in data set [3]: Cc1cc(C)c2cc(C3=CCCCC3)c(C)nc2c1
The data set can be described thus: Mixed type inhibition of human 20S proteasome chymotryptic-like activity using Suc-LLVY-AMC as substrate assessed as Vmax for substrate at 8 uM by Lineweaver-Burk plot analysis (reference value: 0.1959 to 0.2691 umol/min). The procedure, abridged: as §1

Compound in data set [4]: Cc1cc(C)c2cc(C3=CCCCC3)c(C)nc2c1
Briefly: Mixed type inhibition of human 20S proteasome chymotryptic-like activity using Suc-LLVY-AMC as substrate assessed as Vmax for substrate at 6 uM by Lineweaver-Burk plot analysis (reference value: 0.1959 to 0.2691 umol/min). The procedure, abridged: as §1

Compound in data set [5]: Cc1cc(C)c2cc(C3=CCCCC3)c(C)nc2c1
The data set can be described thus: Mixed type inhibition of human 20S proteasome chymotryptic-like activity using Suc-LLVY-AMC as substrate assessed as Vmax for substrate at 5 uM by Lineweaver-Burk plot analysis (reference value: 0.1959 to 0.2691 umol/min). The procedure, abridged: as §1

Compound in data set [6]: Cc1cc(C)c2cc(C3=CCCCC3)c(C)nc2c1
The data set can be described thus: Mixed type inhibition of human 20S proteasome chymotryptic-like activity using Suc-LLVY-AMC as substrate assessed as Vmax for substrate at 10 uM by Lineweaver-Burk plot analysis (reference value: 0.1959 to 0.2691 umol/min ). A digest of the protocol:
as §1

Compound in data set [7]: Cc1cc(C)c2cc(C3=CCCCC3)c(C)nc2c1
Briefly: Mixed type inhibition of human 20S proteasome chymotryptic-like activity using Suc-LLVY-AMC as substrate assessed as Vmax for substrate at 9 uM by Lineweaver-Burk plot analysis (reference value: 0.1959 to 0.2691 umol/min). The procedure, abridged:
as §1

B1: Proteasome Macropain subunit MB1 (Homo sapiens), P28074 (protein)
chain: MALASVLERPLPVNQRGFFGLGGRADLLDLGPGSLSDGLSLAAPGWGVPEEPGIEMLHGTTTLAFKFRHGVIVAADSRATAGAYIASQTVKKVIEINPYLLGTMAGGAADCSFWERLLARQCRIYELRNKERISVAAASKLLANMVYQYKGMGLSMGTMICGWDKRGPGLYYVDSEGNRISGATFSVGSGSVYAYGVMDRGYSYDLEVEQAYDLARRAIYQATYRDAYSGGAVNLYHVREDGWIRVSSDNVADLHEKYSGSTP
Regarding B1, the Vmax was 0.0959 µmol/min in data set [1]; 0.0674 µmol/min in data set [2]; 0.0587 µmol/min in data set [3]; 0.0703 µmol/min in data set [4]; 0.0924 µmol/min in data set [5]; 0.0329 µmol/min in data set [6]. Besides, in data set [7], the maximum rate (Vmax) worked out at 0.0466 µmol/min.

In general, Vmax refers to the rate approached at saturating substrate.

For the origin of these results see ChEMBL document CHEMBL3804753, “Substituted quinolines as noncovalent proteasome inhibitors” (Bioorg Med Chem, 2016).
